# Reference: ChEMBL document CHEMBL3272099, “Antibacterial activity of N-(beta-styryl) formamides related to tuberin” (J Med Chem, 1978)
# Calls of active or inactive are those of the source. No cut-off for these calls is given here.
# Experiments:
# Staphylococcus aureus [1] = assay: Antibacterial activity against Staphylococcus aureus at 200 ug/ml; type: functional, organism-based
# Mycolicibacterium phlei [2] = assay: Antibacterial activity against Mycobacterium phlei; type: functional
# Outline: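 MIC by standard agar dilution, run in duplicate; estimated standard deviation under 0.15 log units; reported as log 1/MIC (molar).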
# [3] = C18 corasil-octanol partition coefficient, log P of the compound in 0.01 M phosphate buffer at pH 7 by LC on C18 Corasil coated with 1-octanol; conditions: octanol/0.01 M phosphate buffer (C18 Corasil-octanol)
# [4] = C18 corasil-25 wt % MeOH partition coefficient, log K of the compound in 0.001 M phosphate buffer; conditions: pH 7.4
# Staphylococcus aureus [5] = assay: Antibacterial activity against Staphylococcus aureus; type: functional
# Mycolicibacterium phlei [6] = assay: Antibacterial activity against Mycobacterium phlei at 640 ug/ml; type: functional, organism-based
SMILES,Activity (Staphylococcus aureus [1]),MIC (Mycolicibacterium phlei [2]) [µg/mL],logD [3],log K [4],MIC (Staphylococcus aureus [5]) [µg/mL],Activity (Mycolicibacterium phlei [6])
CCCCC/C=C/NC=O,inactive,40,,,,
O=CN/C=C/c1ccc2ccccc2c1,inactive,20,3.22,1.16,,
CC(C)Oc1ccc(/C=C/NC=O)cc1,inactive,320,2.61,0.93,,
COc1ccc(/C=C/NC=O)cc1,inactive,80,1.94,0.28,,
O=CN/C=C/C1CCCCC1,inactive,160,,,,
O=CN/C=C/c1ccc([N+](=O)[O-])cc1,,320,1.94,0.24,3,
O=CN/C=C/c1ccc(Cl)cc1,,80,2.7,0.79,200,
O=CN/C=C/c1ccc(F)cc1,inactive,160,2.11,0.33,,
CC(=O)Oc1ccc(/C=C/NC=O)cc1,inactive,640,1.32,0.16,,
O=CN/C=C/c1ccccc1,,640,1.95,0.21,50,
CCOc1ccc(/C=C/NC=O)cc1,inactive,40,2.31,0.65,,
CSc1ccc(/C=C/NC=O)cc1,,40,2.55,0.77,100,
CCN(CC)c1ccc(/C=C/NC=O)cc1,inactive,320,2.9,,,
O=CN/C=C/c1ccc(Br)cc1,,160,2.87,0.96,100,
O=CN/C=C/c1ccc(S(=O)(=O)c2ccccc2)cc1,inactive,320,1.95,0.78,,
CN(C)c1ccc(/C=C/NC=O)cc1,inactive,640,2.03,0.48,,
O=CN/C=C/c1ccco1,inactive,,,,,inactive
Cc1ccc(/C=C/NC=O)cc1,inactive,40,2.45,0.66,,
O=CN/C=C/c1cccs1,,320,,,25,
CC(C)(C)c1ccc(/C=C/NC=O)cc1,,80,3.82,1.71,200,
O=CN/C=C/c1cccc2ccccc12,inactive,80,,,,
O=CN/C=C/c1ccc(C(F)(F)F)cc1,,80,3.06,1.09,100,
N#Cc1ccc(/C=C/NC=O)cc1,inactive,640,1.62,0.04,,
O=CN/C=C/c1ccc(I)cc1,,160,3.18,1.14,200,
CCCCOc1ccc(/C=C/NC=O)cc1,inactive,80,3.32,1.62,,
O=CN/C=C/c1ccc(O)cc1,inactive,,,,,inactive
